The record followed here is ChEMBL document CHEMBL4321838, “Drug Design Targeting T-Cell Factor-Driven Epithelial-Mesenchymal Transition as a Therapeutic Strategy for Colorectal Cancer” (J Med Chem, 2019).

Series [1] addresses T1, DNA topoisomerase 2-alpha (Homo sapiens, UniProt P11388). Put plainly: Inhibition of human topoisomerase 2alpha mediated decatenation at 30 uM using kDNA as susbtrate preincubated for 20 mins followed by substrate and ATP addition and measured after 1 hr by ethidium bromide staining based gel electrophoresis method relative to control. Put shortly: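 Human TOP2A (3 U) preincubated 20 min at 37 °C with compound at 30 μM in 1.2% DMSO. Reaction started with 2 mM ATP and 35 ng kDNA and run 1 h at 37 °C. Products resolved on 0.8% agarose in TBE with 0.2 μg/mL ethidium bromide; decatenated bands compared with vehicle.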

The nature of series [2]: Metabolic stability in CD-1 mouse inactive microsomes incubated for 1 hr by LC-MS/MS analysis. The class given is ADME, Microsome.
The nature of series [3]: Drug metabolism in CD-1 mouse active microsomes assessed as metabolite formation at rate of first-order kinetics by LC-MS/MS analysis. In kind it is ADME, Microsome.
Series [4] in a line: Drug metabolism in CD-1 mouse active microsomes assessed as metabolite formation at rate of biphasic kinetics by LC-MS/MS analysis. The class given is ADME, Microsome.
A short description of series [5]: Drug metabolism in CD-1 mouse active microsomes assessed as CYP450-mediated oxidative phase 1 metabolite formation measured within 30 mins by LC-MS/MS analysis. The class given is ADME. As to conditions: 0.5 h.
The nature of series [6]: Drug metabolism in CD-1 mouse active microsomes assessed as CYP450-mediated oxidative phase 1 metabolite formation by LC-MS/MS analysis.
The target of series [7] is T1, DNA topoisomerase 2-alpha. Put plainly: Poison activity at topoisomerase 2alpha in human SW620 cells assessed as induction of DNA double stranded break by measuring gamma H2AX phosphorylation up to 40 uM after 6 hrs by Hoechst-33342 staining based immunofluorescence assay. In kind it is cell-based. Put shortly:
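SW620 monolayers, 20,000 cells per well, treated with compound for 6 or 24 h. Fixed in 4% paraformaldehyde, then permeabilised and blocked. Stained with γ-H2AX antibody overnight at 4 °C, FITC secondary antibody, and Hoechst 33342, then imaged at 20x.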

Series [8] deals with T1, DNA topoisomerase 2-alpha. Put plainly: Inhibition of topoisomerase 2alpha dependent TCF transcription in human SW620 organoids transduced with TOPflash luminescent reporter at 10 uM after 72 hrs by luciferase based TOPFlash reporter gene assay. A general note: A reporter such as luciferase makes a cellular process visible.
For series [9], the target named is T1, DNA topoisomerase 2-alpha. The experiment in a line: Inhibition of topoisomerase 2alpha in human SW620 organoids transfected with VimPro-GFP reporter assessed as reversion of epithelial-mesenchymal transition by measuring reduction in vimentin expression at 10 uM after 72 hrs by Hoechst 33342 staining based GFP reporter gene assay. The gist of the method:
(§1)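 SW620 cells stably carrying VimPro-GFP or EcadPro-mCherry (puromycin selected) grown as organoids and dosed 72 h. Stained with 16 μM Hoechst 33342 for 1 h and imaged as 15 z-layers, 26.5 μm apart. Nuclei segmented and GFP- or mCherry-positive cells counted above background thresholds. Percent positive cells normalised to DMSO.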

Series [10] concerns the target T1, DNA topoisomerase 2-alpha. The experiment in a line: Inhibition of topoisomerase 2alpha in human SW620 organoids transfected with EcadPro-RFP reporter assessed as reversion of epithelial-mesenchymal transition by measuring increase in E-cadherin expression at 10 uM after 72 hrs by Hoechst 33342 staining based mCherryRFP reporter gene assay. Put shortly: as §1

The subject of series [11] is SW-620. Put plainly: Anticlonogenic activity against human SW620 cells assessed as loss of cancer stem cell stemness by measuring inhibition of colony formation at 10 uM incubated for 24 hrs followed by replating and measured after 7 days by clonogenic assay. The class given is functional, cell-based.
The subject of series [12] is SW-620. Put plainly: Antiinvasive activity in human SW620 organoids transduced with NucLight-Red virus assessed as inhibition of cell invasion at 10 uM incubated for 72 hrs and measured after 72 hrs by matrigel based fluorescence analysis. The class given is functional. The gist of the method:
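NucLight-Red-labelled SW620 organoids treated 72 h at 10 μM in 0.1% DMSO, then dissociated. 5,000 live cells per well seeded in 50% Matrigel in the upper chamber of a migration plate, 0.5% FBS above and 20% FBS below. Invading cells tracked by bottom-side fluorescence over days, six replicates per condition.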

For series [13], the target named is T1, DNA topoisomerase 2-alpha. Put plainly: Inhibition of human topoisomerase 2alpha mediated decatenation using kDNA as susbtrate preincubated for 20 mins followed by substrate and ATP addition and measured after 1 hr by ethidium bromide staining based gel electrophoresis method. The gist of the method: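 IC50 from decatenation gels: TOP2A at 4 U per reaction, compound as 2-fold serial dilutions from 58.6 nM to 30 μM, 20 min preincubation. Then 2 mM ATP plus 35 ng kDNA for 1 h at 37 °C. Gels were 0.8% agarose with ethidium bromide, with decatenated and catenated DNA marker lanes.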

Series [14] addresses T1, DNA topoisomerase 2-alpha. Put plainly: Inhibition of topoisomerase 2alpha dependent TCF transcription in human SW620 organoids transduced with TOPflash luminescent reporter after 72 hrs by luciferase based TOPFlash reporter gene assay. The gist of the method:
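SW620 cells stably carrying pCDH-TOPflash-luc grown as organoids: 5,000 cells per U-bottom well in phenol red-free RPMI with 5% FBS and 2% Matrigel, 72 h. Inhibitor then applied 72 h. One-Glo luciferase and CellTiter-Glo 3D added 1:1. Luciferase signal normalised to viability, then to DMSO controls.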

In series [15] the test system is SW-620. Put plainly: Cytotoxicity against human SW620 organoids assessed as cell death with loss of membrane integrity after 72 hrs by CellTox Green assay. The class given is functional, cell-based. To be noted: SW-620, 72 h. The gist of the method: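 SW620 tumor organoids exposed 72 h to inhibitor over 0–40 μM together with CellTox Green Express (0.5X). Whole-well mean fluorescence imaged (ex 488, em 500–550 nm). Normalised to lysis buffer as 0% viability and 0.4% DMSO as 100% viability.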

Series [16] has as its target T1, DNA topoisomerase 2-alpha. The experiment in a line: Inhibition of topoisomerase 2alpha in human SW620 organoids transfected with VimPro-GFP reporter assessed as reversion of epithelial-mesenchymal transition by measuring reduction in vimentin expression up to 40 uM after 72 hrs by Hoechst 33342 staining based GFP reporter gene assay. The gist of the method:
as §1

The target in series [17] is T1, DNA topoisomerase 2-alpha. The experiment in a line: Inhibition of topoisomerase 2alpha in human SW620 organoids transfected with EcadPro-RFP reporter assessed as reversion of epithelial-mesenchymal transition by measuring increase in E-cadherin expression up to 40 uM after 72 hrs by Hoechst 33342 staining based mCherryRFP reporter gene assay. Put shortly:
as §1

The subject of series [18] is SW-620. The experiment in a line: Induction of apoptosis in human SW620 organoids assessed as increase in cleaved caspase 3/7 level at 40 uM after 72 hrs by caspase-glo 3/7 luminescence assay relative to control. In kind it is functional. Put shortly: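 SW620 cells, 2,000 per well in 384-well ultra-low attachment plates with 2% Matrigel, grown 72 h into organoids, then dosed 72 h. Caspase-Glo 3/7 reagent added 1:1 and shaken 30 min; luminescence read. Staurosporine served as positive control and 0.4% DMSO as negative control.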

Series [19] can be described thus: Aqueous solubility of compound in PBS at 1 mg after 18 hrs by UV based analysis. The class given is physicochemical. Put shortly: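 Undissolved material removed by centrifugation at 5,000g for 45 min. UV absorption compared with a fully saturated 1-propanol solution; solubility derived by linear regression.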
A short description of series [20]: Half life in CD-1 mouse microsomes measured up to 1 hr by LC-MS analysis. In kind it is ADME, Microsome. The gist of the method:
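Female CD-1 mouse liver microsomes (0.5 mg/mL), substrate 1 μg/mL and 1.5 mM NADPH in 0.1 M phosphate buffer pH 7.4 at 37 °C. Samples taken from 0 to 60 min and quenched with an equal volume of acetonitrile. Parent compound remaining measured by LC-MS/MS without internal standard.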

A short description of series [21]: Cmax in CD-1 mouse at 50 mg/kg, ip by LC-MS/MS analysis. The class given is ADME, organism-based. The arrangement: dose 50 mg/kg, route intraperitoneal. As to conditions: in vivo. Put shortly:
(§2)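 Female CD-1 mice, single IP injection at 50 mg/kg in 100% DMSO. Sampling from 0.25 to 24 h, three mice per time point (21 per compound). Heparinised blood was spun to plasma, mixed 1:1 with acidified acetonitrile (0.1% formic acid or 0.1% TFA depending on compound), centrifuged, then measured by LC-MS/MS.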

Series [22] in a line: Tmax in CD-1 mouse at 50 mg/kg, ip by LC-MS/MS analysis. The class given is ADME, organism-based. To be noted: in vivo. The gist of the method: as §2
Another series relates to Mus musculus. Put plainly: Apparent volume of drug distribution in CD-1 mouse at 50 mg/kg, ip by LC-MS/MS analysis. The class given is ADME, organism-based. To be noted: in vivo. Put shortly: as §2
The nature of series [23]: AUC(0 to t) in CD-1 mouse at 50 mg/kg, ip by LC-MS/MS analysis. To be noted: in vivo. In kind it is ADME, organism-based. Put shortly: as §2
Series [24] in a line: Clearance in CD-1 mouse at 50 mg/kg, ip by LC-MS/MS analysis. The class given is ADME, organism-based. To be noted: in vivo. Put shortly:
as §2

Series [25] can be described thus: Half life of terminal disposition phase in CD-1 mouse at 50 mg/kg, ip by LC-MS/MS analysis. The class given is ADME, organism-based. To be noted: in vivo, read-out: t1/2lambda (converted). Put shortly:
as §2

Series [26] has as its system SW-620. Put plainly: Induction of early stage cell death in human SW620 organoids transfected with EcadPro-RFP reporter assessed as loss of RFP reporter activity at 40 uM at after 72 hrs by Hoechst 33342 staining based mCherryRFP reporter gene assay. As to conditions: sw-620, 72 h.
The test system of series [27] is SW-620. The experiment in a line: Cytotoxicity against human SW620 organoids assessed as growth inhibition at 10 uM after 72 hrs by brightfield imaging of organoid volume.

The structures appear in SMILES notation. Values after ≈ are worked out from the molar mass of the structure shown. Active and inactive are the calls of the source. Where only a bound is given, the exact number is not on record here.

T1 sequence (P11388 whole entry): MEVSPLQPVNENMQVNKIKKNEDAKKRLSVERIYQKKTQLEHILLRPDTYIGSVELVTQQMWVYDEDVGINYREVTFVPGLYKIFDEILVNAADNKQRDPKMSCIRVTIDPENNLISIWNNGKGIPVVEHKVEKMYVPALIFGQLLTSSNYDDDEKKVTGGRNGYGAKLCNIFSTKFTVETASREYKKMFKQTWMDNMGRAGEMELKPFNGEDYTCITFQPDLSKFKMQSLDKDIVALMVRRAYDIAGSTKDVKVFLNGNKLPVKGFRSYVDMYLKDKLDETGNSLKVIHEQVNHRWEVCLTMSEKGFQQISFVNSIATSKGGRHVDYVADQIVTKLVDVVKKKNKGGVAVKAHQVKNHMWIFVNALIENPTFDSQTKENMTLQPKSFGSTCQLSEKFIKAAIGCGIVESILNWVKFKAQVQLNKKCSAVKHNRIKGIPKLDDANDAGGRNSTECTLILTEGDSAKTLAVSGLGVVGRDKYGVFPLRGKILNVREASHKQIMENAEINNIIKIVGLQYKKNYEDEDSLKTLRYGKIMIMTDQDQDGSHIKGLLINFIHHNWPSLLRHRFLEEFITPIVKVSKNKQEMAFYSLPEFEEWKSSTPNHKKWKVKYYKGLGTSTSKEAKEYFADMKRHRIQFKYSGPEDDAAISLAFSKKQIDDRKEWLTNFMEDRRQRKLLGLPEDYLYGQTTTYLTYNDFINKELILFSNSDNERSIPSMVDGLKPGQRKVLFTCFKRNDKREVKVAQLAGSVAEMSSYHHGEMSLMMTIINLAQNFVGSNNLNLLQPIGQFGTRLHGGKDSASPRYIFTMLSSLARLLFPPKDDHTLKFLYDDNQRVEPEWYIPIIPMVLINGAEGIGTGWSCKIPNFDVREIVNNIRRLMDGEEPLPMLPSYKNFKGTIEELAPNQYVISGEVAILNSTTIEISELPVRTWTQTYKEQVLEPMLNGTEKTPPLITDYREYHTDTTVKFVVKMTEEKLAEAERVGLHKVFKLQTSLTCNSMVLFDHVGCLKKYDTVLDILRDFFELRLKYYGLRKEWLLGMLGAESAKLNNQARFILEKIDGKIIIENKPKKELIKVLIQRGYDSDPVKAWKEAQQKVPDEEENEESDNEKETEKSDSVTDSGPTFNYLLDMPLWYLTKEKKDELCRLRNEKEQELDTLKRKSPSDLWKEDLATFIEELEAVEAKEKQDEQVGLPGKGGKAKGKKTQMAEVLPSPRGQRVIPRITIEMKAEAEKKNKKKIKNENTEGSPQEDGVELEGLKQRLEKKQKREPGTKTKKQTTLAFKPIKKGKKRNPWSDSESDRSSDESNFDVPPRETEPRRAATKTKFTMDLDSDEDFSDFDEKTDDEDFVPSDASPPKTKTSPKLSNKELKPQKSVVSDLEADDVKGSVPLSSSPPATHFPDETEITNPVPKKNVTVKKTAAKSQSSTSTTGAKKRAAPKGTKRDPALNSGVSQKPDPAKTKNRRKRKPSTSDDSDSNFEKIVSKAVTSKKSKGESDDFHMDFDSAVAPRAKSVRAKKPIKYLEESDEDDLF

For the compound `CC(=O)Nc1ccc2c(-c3ccccc3)ccnc2c1O`, the inhibition – broadly, the percentage by which the read-out fell short of the control – in [1] came to 25%. Besides, the Stability entry in [2] is given as “Stable”. The results for the Drug metabolism result in [3] and in series [4] were “Metabolite_Notdetected” and “Metabolite_Detected”, respectively.
On to `CC(=O)Nc1ccc2c(-c3ccsc3)ccnc2c1O`, for which the inhibition in series [1] came to 92%. For the same compound, the Drug metabolism result is recorded as “Metabolite_Detected” in series [5], “Metabolite_Notdetected” in series [3], “Metabolite_Detected” in series [4] and “Metabolite_Notdetected” in series [6]. In [2], the Stability entry is “Stable”.
With `Cn1ccc2c(c1=O)C(=O)c1nccc3c1c-2nc1ccccc13` [NEOAMPHIMIDINE], in series [7], the Activity entry is listed as “Not Active”.
Turning to `COc1cc(NC(C)=O)c(O)c2nccc(-c3ccccc3NC(=O)c3ccccc3)c12`, the inhibition entry (in series [8]; in series [9]; in [10]; in the series with SW-620 [11]; in the series with SW-620 [12]) was “Active” in each case. The compound also had an inhibition in series [1] of 100%. The IC50 (usually the point on the concentration scale where inhibition reaches its midpoint) in series [13] is 1.2 µM; in [14] it was 2.4 µM. In the series on SW-620 [15], the EC50 (in general, the midpoint of the concentration-response curve) was over 30 µM. The Drug metabolism entry was “Metabolite_Detected” in series [5] and “Metabolite_Notdetected” in [6]. The Stability result in series [2] is given as “Stable”.
Consider `CC(=O)Nc1ccc2c(-c3cc(F)ccc3O)ccnc2c1O`, for which the values for the Activity result (in series [7]; in the series on SW-620 [26]) were “Not Active” and “Active”, respectively. Also, the inhibition result (in series [8]; in [9]; in [10]; in the series with SW-620 [11]; in the series on SW-620 [12]; in [16]) was “Active” throughout. In series [17], the inhibition result is “Active”. In series [1], this compound showed an inhibition of 99%. Further, the IC50 in series [14] worked out at 2.4 µM. Moreover, the EC50 with SW-620 [15] is over 30 µM. For the same compound, the result in the series on SW-620 [18] was Active. Moreover, in series [19], the solubility (thermodynamic) – broadly, solubility found after equilibrating the solid with the medium – at 18 h stood at 450 µg/mL (≈ 1440 µM). The t1/2 in series [20] turned out to be 6.72 min. The Cmax (as a rule, the peak of the concentration-time curve) in series [21] came out at 19000 ng/mL. Also, in series [22], the Tmax – broadly, the time at which the peak concentration occurs – was 15 min. In addition, the Vz in the series with Mus musculus turned out to be 10.9 L/kg. For the same compound, in series [23], the AUC(0-t) (in general, the area under the concentration-time curve up to a stated or last time point) worked out at 12500 ng·h/mL. The CL/F – broadly, the apparent clearance, not corrected for the fraction that reaches the circulation – in series [24] is 64.5 mL/min/kg. In addition, in [25], the half-life was 118 min. In addition, the Drug metabolism result in series [5] was “Metabolite_Detected”; in series [6], “Metabolite_Notdetected”. Further, the Stability result in [2] is given as “Stable”. The “growth inhibition (GI)” value in the series on SW-620 [27] is “Active”.
